Data reported in ChEMBL document CHEMBL1141586, “Design and optimization of imidazole derivatives as potent CXCR3 antagonists” (Bioorg Med Chem Lett, 2008).
pIC50: −log10 of the molar value. Values after ≈ are worked out from the molar mass of the structure shown.

Tests used:
[1] = tested on: Liver microsomes; assay: Metabolic stability in human liver microsomes assessed as decrease in glutathione conjugate formation; format: ADME, Microsome; design: scale not given: the % may be the effect or the level left
[2] = target: T1, C-X-C chemokine receptor type 3 (Homo sapiens, UniProt P49682); assay: Displacement of [125I]IP10 from human recombinant CXCR3 receptor expressed in IL2-activated human PBMC
T1 sequence (P49682 whole entry): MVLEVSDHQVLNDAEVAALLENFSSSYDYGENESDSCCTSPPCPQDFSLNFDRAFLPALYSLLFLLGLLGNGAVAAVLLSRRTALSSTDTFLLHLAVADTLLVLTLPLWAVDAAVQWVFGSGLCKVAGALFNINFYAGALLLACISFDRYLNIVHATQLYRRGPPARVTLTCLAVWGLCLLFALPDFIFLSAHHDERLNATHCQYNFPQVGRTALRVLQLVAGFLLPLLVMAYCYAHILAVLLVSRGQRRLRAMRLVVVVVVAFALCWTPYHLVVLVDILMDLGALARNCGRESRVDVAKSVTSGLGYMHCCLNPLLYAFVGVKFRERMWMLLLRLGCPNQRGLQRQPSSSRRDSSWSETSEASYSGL

[3] = tested on: Rattus norvegicus; assay: Clearance in rat at 0.5 mg/kg, iv; format: ADME, organism-based; design: dose 0.5 mg/kg, route intravenous; conditions: in vivo
Summary of the method: (§1)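 Rats given a single intravenous dose of 0.5 mg/kg; clearance, AUC and mean residence time derived from plasma exposure; n = 2 animals.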

[4] = tested on: Rattus norvegicus; assay: AUC in rat at 0.5 mg/kg, iv; format: ADME, organism-based, Plasma; design: dose 0.5 mg/kg, route intravenous; conditions: in vivo; summary of the method: as §1
[5] = Mean residence time in rat at 2 mg/kg, po; format: ADME, organism-based; design: dose 2 mg/kg, route oral; conditions: in vivo
[6] = AUC in rat at 2 mg/kg, po; format: ADME, organism-based; design: dose 2 mg/kg, route oral; conditions: plasma
[7] = target: T2, C-X-C chemokine receptor type 3 (Homo sapiens) (UniProt P49682); assay: Antagonist activity at human CXCR3 receptor assessed as ITAC-induced cellular migration in PBMC in presence of plasma; format: functional
T2 sequence (whole entry): T1 sequence (P49682 whole entry)

[8] = Oral bioavailability in rat at 2 mg/kg; format: ADME, organism-based; conditions: in vivo
[9] = Mean residence time in rat at 0.5 mg/kg, iv; format: ADME, organism-based; design: dose 0.5 mg/kg, route intravenous; conditions: in vivo; summary of the method: as §1
[10] = target: T1, C-X-C chemokine receptor type 3; assay: Displacement of [125I]IP10 from human recombinant CXCR3 receptor expressed in IL2-activated human PBMC in presence of plasma
Summary of the method: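 PBMC were activated for 14 days with anti-CD3 mAb and recombinant human IL-2, then co-incubated with antagonist and recombinant human 125I-IP10 for 2 h at room temperature in EDTA-anticoagulated human plasma (from frozen stocks). Cells were filter-harvested and bound radioactivity counted by scintillation. IC50 is the mean of three experiments.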

[11] = Solubility at pH 7.4; format: physicochemical; conditions: buffer
Summary of the method: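 10 mM DMSO stock added to pH 7.4 assay buffer, final DMSO about 1%. Compound concentration in the supernatant is measured.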

[12] = Membrane permeability by PAMPA assay; format: ADME; conditions: read-out: permeability
Summary of the method: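 PAMPA: passive permeation across an artificial phospholipid bilayer membrane; result expressed in 10^-6 cm/s.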

SMILES | pIC50 [2] | Activity [7] [nM] | pIC50 [10] | further results
CCS(=O)(=O)CCN(C(=O)Cc1ccc(F)c(C(F)(F)F)c1)[C@H](C)c1nc(C2CC2)c(C(F)F)n1-c1ccc(C#N)cc1 | 7.92 | 20 | 7.74 | Activity [1]: 0%; CL [3]: 36.7 mL/min/kg; AUC [4]: 237 ng·h/mL; MRT [5]: 2.4 h; AUC [6]: 456 ng·h/mL; bioavailability [8]: 48%; MRT [9]: 0.9 h
CCS(=O)(=O)CCN(C(=O)Cc1ccc(F)c(C(F)(F)F)c1)[C@H](C)c1nc(C2CC2)c(Cl)n1-c1ccc(C#N)cc1 | 8.11 | 80 | 7.62 | Activity [1]: 0%; CL [3]: 38.3 mL/min/kg; AUC [4]: 219; MRT [5]: 5.4 h; AUC [6]: 225 ng·h/mL; bioavailability [8]: 26%; MRT [9]: 1.3 h
CCOc1ccc(-n2cc(-c3ccccc3)nc2[C@@H](C)N(CCS(=O)(=O)CC)C(=O)Cc2ccc(OC(F)(F)F)cc2)cc1 | 8.15 | – | 7.35 | –
CCS(=O)(=O)CCN(C(=O)Cc1ccc(F)c(C(F)(F)F)c1)[C@H](C)c1nc(C2CC2)c(C(F)(F)F)n1-c1ccc(C#N)cc1 | 7.72 | 268 | 7.35 | Activity [1]: 0%
CCOc1ccc(-n2cc(-c3ccccc3)nc2[C@@H](C)N(Cc2ccncc2)C(=O)Cc2ccc(F)c(C(F)(F)F)c2)cc1 | 7.46 | – | 6.89 | –
CCS(=O)(=O)CCN(C(=O)Cc1ccc(F)c(C(F)(F)F)c1)[C@H](C)c1nc(C2CC2)c(CO)n1-c1ccc(C#N)cc1 | 8.00 | 113 | 7.48 | Activity [1]: 1%
CCOc1ccc(-n2cc(-c3ccccc3)nc2[C@@H](C)N(C[C@@H]2CCCN2)C(=O)Cc2ccc(F)c(C(F)(F)F)c2)cc1 | 7.96 | – | 7.70 | –
CCOc1ccc(-n2cc(-c3ccccc3)nc2[C@@H](C)N(CCS(=O)(=O)CC)C(=O)Cn2ccc(C(F)(F)F)n2)cc1 | 7.40 | – | 5.95 | –
CCOc1ccc(-n2cc(-c3ccccc3)nc2[C@@H](C)N(C[C@H]2CCCN2)C(=O)Cc2ccc(F)c(C(F)(F)F)c2)cc1 | 7.34 | – | 7.44 | –
CCOc1ccc(-n2cc(-c3ccccc3)nc2[C@@H](C)N(Cc2ccccn2)C(=O)Cc2ccc(F)c(C(F)(F)F)c2)cc1 | 7.10 | – | 5.93 | –
CCS(=O)(=O)CCN(C(=O)Cc1ccc(F)c(C(F)(F)F)c1)[C@H](C)c1nc(C2CC2)cn1-c1ccc(C#N)cc1 | 8.18 | 53 | 7.43 | Activity [1]: 44%; CL [3]: 55 mL/min/kg; AUC [4]: 149 ng·h/mL; MRT [5]: 2.4 h; solubility [11]: 32 µg/mL (≈ 55.5 µM); AUC [6]: 95 ng·h/mL; bioavailability [8]: 16%; Papp [12]: 5.1 ×10⁻⁶ cm/s; MRT [9]: 1 h
CCOc1ccc(-n2cc(-c3ccccc3)nc2[C@@H](C)N(C[C@H]2CCCN2C)C(=O)Cc2ccc(F)c(C(F)(F)F)c2)cc1 | 7.85 | – | 7.09 | –
CCOc1ccc(-n2cc(-c3ccccc3)nc2[C@@H](C)N(Cc2cccnc2)C(=O)Cc2ccc(F)c(C(F)(F)F)c2)cc1 | 7.96 | – | 7.04 | –
CCOc1ccc(-n2cc(-c3ccccc3)nc2[C@@H](C)N(CCS(=O)(=O)CC)C(=O)Cn2nnc(C3CC3)n2)cc1 | 7.36 | – | 5.78 | –
CCOc1ccc(-n2ccnc2[C@@H](C)N(Cc2cccnc2)C(=O)Cc2ccc(F)c(C(F)(F)F)c2)cc1 | 5.74 | – | – | –
CCS(=O)(=O)CCN(C(=O)Cc1ccc(F)c(C(F)(F)F)c1)[C@H](C)c1nc(C2CC2)c(-c2ccccc2)n1-c1ccc(C#N)cc1 | 6.12 | – | 5.00 | –
CCS(=O)(=O)CCN(C(=O)Cc1ccc(F)c(C(F)(F)F)c1)[C@H](C)c1nc(C2CC2)c(CF)n1-c1ccc(C#N)cc1 | 8.10 | 119 | 7.55 | –
CCOCCN(C(=O)Cc1ccc(F)c(C(F)(F)F)c1)[C@H](C)c1nc(-c2ccccc2)cn1-c1ccc(OCC)cc1 | 7.96 | – | 6.69 | –
CCOc1ccc(-n2cc(-c3ccccc3)nc2[C@@H](C)N(CCS(=O)(=O)CC)C(=O)Cn2nnc(-c3ccccc3)n2)cc1 | 8.03 | – | 7.16 | –
CCOc1ccc(-n2cc(-c3ccccc3)nc2[C@@H](C)N(C[C@@H]2CCCN2C)C(=O)Cc2ccc(F)c(C(F)(F)F)c2)cc1 | 8.19 | – | 7.51 | –
CCS(=O)(=O)CCN(C(=O)Cc1ccc(F)c(C(F)(F)F)c1)[C@H](C)c1nc(C2CC2)c(C#N)n1-c1ccc(C#N)cc1 | 7.14 | – | 6.56 | Activity [1]: 0%

Now those with a higher pIC50 [2], led by results:

pIC50 [2] | Activity [7] [nM] | pIC50 [10] | SMILES | further results
8.49 | 29 | 7.80 | CCc1c(C2CC2)nc([C@@H](C)N(CCS(=O)(=O)CC)C(=O)Cc2ccc(F)c(C(F)(F)F)c2)n1-c1ccc(C#N)cc1 | Activity [1]: 14%
8.40 | 33 | 7.37 | CCS(=O)(=O)CCN(C(=O)Cc1ccc(F)c(C(F)(F)F)c1)[C@H](C)c1nc(-c2ccccn2)cn1-c1ccc(C#N)cc1 | –
8.59 | 54 | 7.72 | CCS(=O)(=O)CCN(C(=O)Cc1ccc(F)c(C(F)(F)F)c1)[C@H](C)c1nc(C(C)C)cn1-c1ccc(C#N)cc1 | –
8.62 | – | 7.74 | CCOc1ccc(-n2cc(-c3ccccc3)nc2[C@@H](C)N(CCCS(=O)(=O)CC)C(=O)Cc2ccc(F)c(C(F)(F)F)c2)cc1 | –
8.30 | – | 7.33 | CCOc1ccc(-n2cc(-c3ccccc3)nc2[C@@H](C)N(CCS(=O)(=O)CC)C(=O)Cn2nnc(-c3ccc(F)cc3)n2)cc1 | –
9.40 | – | 8.35 | CCOc1ccc(-n2cc(-c3ccccc3)nc2[C@@H](C)N(CCS(=O)(=O)CC)C(=O)Cc2ccc(F)c(C(F)(F)F)c2)cc1 | –
8.68 | – | 7.72 | CCOc1ccc(-n2cc(-c3ccccc3)nc2[C@@H](C)N(CCS(=O)(=O)CC)C(=O)Cn2nnc(-c3ccc(C(F)(F)F)cc3)n2)cc1 | –
8.32 | – | 7.62 | CCOc1ccc(-n2cc(-c3ccccc3)nc2[C@@H](C)N(CCS(=O)(=O)CC)C(=O)Cn2cnc(-c3ccccc3)c2)cc1 | –
9.15 | 10 | 7.85 | CCS(=O)(=O)CCN(C(=O)Cc1ccc(F)c(C(F)(F)F)c1)[C@H](C)c1nc(-c2ccccc2)cn1-c1ccc(C#N)cc1 | CL [3]: 91.7 mL/min/kg; AUC [4]: 92 ng·h/mL; MRT [5]: 0.9 h; solubility [11]: 0.5 µg/mL (≈ 0.816 µM); AUC [6]: 11 ng·h/mL; bioavailability [8]: 3%; Papp [12]: 0.9 ×10⁻⁶ cm/s; MRT [9]: 0.3 h
8.64 | 91 | 7.54 | CCS(=O)(=O)CCN(C(=O)Cc1ccc(F)c(C(F)(F)F)c1)[C@H](C)c1nc(-c2cccnc2)cn1-c1ccc(C#N)cc1 | –
8.25 | – | 7.31 | CCOc1ccc(-n2cc(-c3ccccc3)nc2[C@@H](C)N(CCS(=O)(=O)CC)C(=O)Cn2cc(-c3ccccc3)nn2)cc1 | –
8.60 | 100 | 7.68 | CCS(=O)(=O)CCN(C(=O)Cc1ccc(F)c(C(F)(F)F)c1)[C@H](C)c1nc(C(C)(C)C)cn1-c1ccc(C#N)cc1 | –
8.42 | 45 | 7.66 | C=Cc1c(C2CC2)nc([C@@H](C)N(CCS(=O)(=O)CC)C(=O)Cc2ccc(F)c(C(F)(F)F)c2)n1-c1ccc(C#N)cc1 | Activity [1]: 8%
